Experiment [1] concerns the target Protein arginine N-methyltransferase 8 (Homo sapiens) (UniProt Q9NR22). The experiment in a line: Inhibition of N/C-terminal His-tagged PRMT8 (61 to 394 residues) (unknown origin) expressed in Escherichia coli at 1 uM using 3H-SAM as a substrate relative to control. The method, boiled down: (§1)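 Contracted 3H-SAM methyl-transfer scintillation proximity assay against a panel of methyltransferases; compound tested at 1 μM in duplicate; inhibition expressed as percent of control enzyme activity.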

Experiment [2] deals with Histone-lysine N-methyltransferase EHMT1 (Homo sapiens) (UniProt Q9H9B1). Kind of experiment: Inhibition of human GLP (982 to 1266 residues) using H3 peptide as substrate in presence of SAM cofactor by scintillation counting method. The conditions noted are these: time 5-45 min, TDE = time-dependent effect. The method in brief:
(§2)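 Contracted scintillation proximity assay following 3H-methyl transfer from SAM (1 μM) to H3 peptide (0.05 μM) by G9a or GLP (5 nM each), with preincubation times of 5, 15 or 45 min; four replicates.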

The target is the same in experiment [3]. The experiment in a line: Inhibition of human GLP (982 to 1266 residues) assessed as covalent modification by measuring GLP adduct formation by mass spectrometry. The note with it: time <= 120.0 min, TDE = time-dependent effect. The method, boiled down:
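Purified G9a or GLP catalytic domain (5 μM) in 50 mM Tris-HCl pH 7.5, 150 mM NaCl incubated with 50 μM compound or DMSO at room temperature (1 h, or 30 and 60 min in time course); intact mass by ESI LC/MS-TOF; adduct % = adduct/(protein + adduct) × 100.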

In experiment [4] the target is PRMT5/MEP50 complex (Homo sapiens) (UniProt O14744+Q9BQA1). The experiment in a line: Inhibition of recombinant human N-terminal Flag-tagged PRMT5 (2 to 637 residues)/N-terminal His-tagged MEP50 (2 to 342 residues) expressed in baculovirus expression system at 1 uM using 3H-SAM as a substrate relative to control. The method in brief:
as §1

Experiment [5] concerns the target Histone-lysine N-methyltransferase NSD3 (Homo sapiens) (UniProt Q9BZ95). The experiment in a line: Inhibition of N-terminal GST tagged NSD3 (1021 to 1322 residues) (unknown origin) expressed in Escherichia coli at 1 uM using 3H-SAM as a substrate relative to control. The method in brief:
as §1

In experiment [6] the target is Histone-lysine N-methyltransferase SUV39H1 (Homo sapiens) (UniProt O43463). The experiment in a line: Inhibition of N-terminal fusion protein with C-terminal His-tagged SUV39H1 (44 to 412 residues) (unknown origin) expressed in Escherichia coli at 1 uM using 3H-SAM as a substrate relative to control. The method in brief:
as §1

Experiment [7] concerns MDA-MB-231. Kind of experiment: Cytotoxicity against human MDA-MB-231 cells after 3 days by CCK-8 assay. It counts as functional, cell-based. The conditions noted are these: time 3.0 day. The method, boiled down:
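MDA-MB-231 cells seeded at 1 × 10^4 per well in 96-well plates, exposed to compounds over a range of concentrations for 3 days.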

For experiment [8], the target named is T1, Histone-lysine N-methyltransferase EHMT1 (Homo sapiens, UniProt Q9H9B1).
T1 sequence (Q9H9B1 whole entry): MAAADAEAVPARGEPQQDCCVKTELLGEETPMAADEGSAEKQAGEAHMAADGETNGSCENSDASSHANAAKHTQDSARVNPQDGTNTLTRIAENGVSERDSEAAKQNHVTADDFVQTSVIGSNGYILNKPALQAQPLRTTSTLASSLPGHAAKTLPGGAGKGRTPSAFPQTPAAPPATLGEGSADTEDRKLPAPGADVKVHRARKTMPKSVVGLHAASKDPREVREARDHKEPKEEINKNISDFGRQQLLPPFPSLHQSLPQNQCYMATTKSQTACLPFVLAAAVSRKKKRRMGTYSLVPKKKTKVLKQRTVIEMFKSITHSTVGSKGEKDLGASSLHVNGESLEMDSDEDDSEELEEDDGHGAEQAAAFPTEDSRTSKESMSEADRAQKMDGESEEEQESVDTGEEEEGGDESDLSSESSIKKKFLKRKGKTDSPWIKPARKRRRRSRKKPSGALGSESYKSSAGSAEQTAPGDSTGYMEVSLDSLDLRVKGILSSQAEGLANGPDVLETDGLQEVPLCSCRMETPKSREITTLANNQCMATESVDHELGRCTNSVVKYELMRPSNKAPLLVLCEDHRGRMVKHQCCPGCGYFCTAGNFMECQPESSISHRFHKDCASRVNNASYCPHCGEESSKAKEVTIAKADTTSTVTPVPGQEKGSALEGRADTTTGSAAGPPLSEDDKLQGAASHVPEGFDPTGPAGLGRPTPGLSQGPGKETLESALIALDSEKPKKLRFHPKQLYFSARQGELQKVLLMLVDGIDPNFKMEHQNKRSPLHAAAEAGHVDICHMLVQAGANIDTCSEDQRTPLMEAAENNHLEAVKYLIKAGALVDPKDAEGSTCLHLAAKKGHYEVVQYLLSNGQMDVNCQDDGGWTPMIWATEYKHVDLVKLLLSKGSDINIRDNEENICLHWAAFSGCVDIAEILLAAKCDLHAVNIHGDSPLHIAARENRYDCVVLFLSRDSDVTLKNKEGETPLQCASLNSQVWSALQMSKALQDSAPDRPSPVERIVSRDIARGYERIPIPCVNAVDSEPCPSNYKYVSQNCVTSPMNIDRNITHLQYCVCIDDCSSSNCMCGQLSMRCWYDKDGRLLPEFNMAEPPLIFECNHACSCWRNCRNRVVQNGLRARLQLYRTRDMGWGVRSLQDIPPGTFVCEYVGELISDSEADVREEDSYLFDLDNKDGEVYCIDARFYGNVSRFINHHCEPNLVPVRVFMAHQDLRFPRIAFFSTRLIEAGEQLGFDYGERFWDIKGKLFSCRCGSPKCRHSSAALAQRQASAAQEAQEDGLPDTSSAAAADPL
Kind of experiment: Inhibition of human GLP (982 to 1266 residues) using H3 peptide as substrate measured upto 45 mins in presence of SAM cofactor. The method in brief:
as §2

In experiment [9] the target is Histone-arginine methyltransferase CARM1 (Homo sapiens) (UniProt Q86X55). The experiment in a line: Inhibition of N-terminal GST-tagged PRMT4 (2 to 608 residues)(unknown origin) expressed in Escherichia coli at 1 uM using 3H-SAM as a substrate relative to control. The method in brief:
as §1

In experiment [10] the test system is MDA-MB-231. The experiment in a line: Down regulation of H3K9 dimethylation in human MDA-MB-231 cells at 0.2 to 5 uM by Western blot analysis. Format: functional, cell-based. The note with it: dose 0.2-5 µM, time lower […], time upper 72.0 hrs, TDE = time-dependent effect. On the technique in general: Immunoblotting shows a protein as a band on a membrane.
The target of experiment [11] is T1, Histone-lysine N-methyltransferase EHMT1. The experiment in a line: Binding affinity to human GLP (982 to 1266 residues) assessed as dissociation constant by isothermal titration calorimetry method. The method, boiled down:
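ITC at 25 °C in 50 mM Tris-HCl pH 7.5, 150 mM NaCl, 1% DMSO; 500 μM compound in syringe titrated into 50 μM G9a or GLP catalytic domain in cell (initial 0.4 μL injection then 13 injections), stirring 750 rpm; run time about 50 min; single binding site fit; mean ± SD of two independent measurements.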
For orientation: Isothermal titration calorimetry measures the heat released or taken up as one component is titrated into another.

The target in experiment [12] is Histone-lysine N-methyltransferase 2A (Homo sapiens) (UniProt Q03164). Kind of experiment: Inhibition of N-terminal His-tagged MLL1 (3745 to 3969 residues) (unknown origin) expressed in Escherichia coli at 1 uM using 3H-SAM as a substrate relative to control. The method in brief: as §1

Activity calls are given as the source filed them. The calls are words filed in the database; no cut-off is given here. Some results are limits rather than exact numbers.

Sequence of Protein arginine N-methyltransferase 8 (Homo sapiens) (Q9NR22 2-394 limits assumed): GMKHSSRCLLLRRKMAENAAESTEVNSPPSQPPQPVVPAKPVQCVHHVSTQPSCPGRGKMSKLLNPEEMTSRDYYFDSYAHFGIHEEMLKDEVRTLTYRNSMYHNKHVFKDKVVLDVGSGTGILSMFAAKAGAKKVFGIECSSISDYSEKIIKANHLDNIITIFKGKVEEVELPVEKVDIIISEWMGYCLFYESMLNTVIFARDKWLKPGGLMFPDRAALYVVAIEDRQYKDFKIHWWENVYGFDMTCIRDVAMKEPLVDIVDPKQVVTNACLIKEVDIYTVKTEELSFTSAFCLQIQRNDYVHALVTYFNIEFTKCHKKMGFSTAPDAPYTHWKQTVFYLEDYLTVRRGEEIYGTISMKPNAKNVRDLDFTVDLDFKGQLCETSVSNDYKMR
Sequence of Histone-arginine methyltransferase CARM1 (Homo sapiens) (Q86X55 whole entry, the tested form may be a part): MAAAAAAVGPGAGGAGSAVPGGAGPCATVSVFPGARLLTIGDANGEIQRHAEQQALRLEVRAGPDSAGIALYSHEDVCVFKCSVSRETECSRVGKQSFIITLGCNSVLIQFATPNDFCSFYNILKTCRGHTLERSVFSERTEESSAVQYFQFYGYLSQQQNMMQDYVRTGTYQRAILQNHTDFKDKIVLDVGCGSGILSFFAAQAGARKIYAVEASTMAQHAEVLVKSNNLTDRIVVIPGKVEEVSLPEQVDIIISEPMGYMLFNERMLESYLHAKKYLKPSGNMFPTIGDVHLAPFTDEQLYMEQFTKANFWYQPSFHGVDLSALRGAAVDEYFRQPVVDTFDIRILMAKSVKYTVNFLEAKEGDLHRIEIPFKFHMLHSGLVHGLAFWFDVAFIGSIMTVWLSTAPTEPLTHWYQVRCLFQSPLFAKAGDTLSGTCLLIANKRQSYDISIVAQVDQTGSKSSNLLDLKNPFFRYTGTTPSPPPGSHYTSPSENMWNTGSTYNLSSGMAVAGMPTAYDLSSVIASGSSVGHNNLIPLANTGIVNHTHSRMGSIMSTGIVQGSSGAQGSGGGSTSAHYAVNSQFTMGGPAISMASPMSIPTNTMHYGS
Sequence of Histone-lysine N-methyltransferase 2A (Homo sapiens) (Q03164 1-2718 limits assumed): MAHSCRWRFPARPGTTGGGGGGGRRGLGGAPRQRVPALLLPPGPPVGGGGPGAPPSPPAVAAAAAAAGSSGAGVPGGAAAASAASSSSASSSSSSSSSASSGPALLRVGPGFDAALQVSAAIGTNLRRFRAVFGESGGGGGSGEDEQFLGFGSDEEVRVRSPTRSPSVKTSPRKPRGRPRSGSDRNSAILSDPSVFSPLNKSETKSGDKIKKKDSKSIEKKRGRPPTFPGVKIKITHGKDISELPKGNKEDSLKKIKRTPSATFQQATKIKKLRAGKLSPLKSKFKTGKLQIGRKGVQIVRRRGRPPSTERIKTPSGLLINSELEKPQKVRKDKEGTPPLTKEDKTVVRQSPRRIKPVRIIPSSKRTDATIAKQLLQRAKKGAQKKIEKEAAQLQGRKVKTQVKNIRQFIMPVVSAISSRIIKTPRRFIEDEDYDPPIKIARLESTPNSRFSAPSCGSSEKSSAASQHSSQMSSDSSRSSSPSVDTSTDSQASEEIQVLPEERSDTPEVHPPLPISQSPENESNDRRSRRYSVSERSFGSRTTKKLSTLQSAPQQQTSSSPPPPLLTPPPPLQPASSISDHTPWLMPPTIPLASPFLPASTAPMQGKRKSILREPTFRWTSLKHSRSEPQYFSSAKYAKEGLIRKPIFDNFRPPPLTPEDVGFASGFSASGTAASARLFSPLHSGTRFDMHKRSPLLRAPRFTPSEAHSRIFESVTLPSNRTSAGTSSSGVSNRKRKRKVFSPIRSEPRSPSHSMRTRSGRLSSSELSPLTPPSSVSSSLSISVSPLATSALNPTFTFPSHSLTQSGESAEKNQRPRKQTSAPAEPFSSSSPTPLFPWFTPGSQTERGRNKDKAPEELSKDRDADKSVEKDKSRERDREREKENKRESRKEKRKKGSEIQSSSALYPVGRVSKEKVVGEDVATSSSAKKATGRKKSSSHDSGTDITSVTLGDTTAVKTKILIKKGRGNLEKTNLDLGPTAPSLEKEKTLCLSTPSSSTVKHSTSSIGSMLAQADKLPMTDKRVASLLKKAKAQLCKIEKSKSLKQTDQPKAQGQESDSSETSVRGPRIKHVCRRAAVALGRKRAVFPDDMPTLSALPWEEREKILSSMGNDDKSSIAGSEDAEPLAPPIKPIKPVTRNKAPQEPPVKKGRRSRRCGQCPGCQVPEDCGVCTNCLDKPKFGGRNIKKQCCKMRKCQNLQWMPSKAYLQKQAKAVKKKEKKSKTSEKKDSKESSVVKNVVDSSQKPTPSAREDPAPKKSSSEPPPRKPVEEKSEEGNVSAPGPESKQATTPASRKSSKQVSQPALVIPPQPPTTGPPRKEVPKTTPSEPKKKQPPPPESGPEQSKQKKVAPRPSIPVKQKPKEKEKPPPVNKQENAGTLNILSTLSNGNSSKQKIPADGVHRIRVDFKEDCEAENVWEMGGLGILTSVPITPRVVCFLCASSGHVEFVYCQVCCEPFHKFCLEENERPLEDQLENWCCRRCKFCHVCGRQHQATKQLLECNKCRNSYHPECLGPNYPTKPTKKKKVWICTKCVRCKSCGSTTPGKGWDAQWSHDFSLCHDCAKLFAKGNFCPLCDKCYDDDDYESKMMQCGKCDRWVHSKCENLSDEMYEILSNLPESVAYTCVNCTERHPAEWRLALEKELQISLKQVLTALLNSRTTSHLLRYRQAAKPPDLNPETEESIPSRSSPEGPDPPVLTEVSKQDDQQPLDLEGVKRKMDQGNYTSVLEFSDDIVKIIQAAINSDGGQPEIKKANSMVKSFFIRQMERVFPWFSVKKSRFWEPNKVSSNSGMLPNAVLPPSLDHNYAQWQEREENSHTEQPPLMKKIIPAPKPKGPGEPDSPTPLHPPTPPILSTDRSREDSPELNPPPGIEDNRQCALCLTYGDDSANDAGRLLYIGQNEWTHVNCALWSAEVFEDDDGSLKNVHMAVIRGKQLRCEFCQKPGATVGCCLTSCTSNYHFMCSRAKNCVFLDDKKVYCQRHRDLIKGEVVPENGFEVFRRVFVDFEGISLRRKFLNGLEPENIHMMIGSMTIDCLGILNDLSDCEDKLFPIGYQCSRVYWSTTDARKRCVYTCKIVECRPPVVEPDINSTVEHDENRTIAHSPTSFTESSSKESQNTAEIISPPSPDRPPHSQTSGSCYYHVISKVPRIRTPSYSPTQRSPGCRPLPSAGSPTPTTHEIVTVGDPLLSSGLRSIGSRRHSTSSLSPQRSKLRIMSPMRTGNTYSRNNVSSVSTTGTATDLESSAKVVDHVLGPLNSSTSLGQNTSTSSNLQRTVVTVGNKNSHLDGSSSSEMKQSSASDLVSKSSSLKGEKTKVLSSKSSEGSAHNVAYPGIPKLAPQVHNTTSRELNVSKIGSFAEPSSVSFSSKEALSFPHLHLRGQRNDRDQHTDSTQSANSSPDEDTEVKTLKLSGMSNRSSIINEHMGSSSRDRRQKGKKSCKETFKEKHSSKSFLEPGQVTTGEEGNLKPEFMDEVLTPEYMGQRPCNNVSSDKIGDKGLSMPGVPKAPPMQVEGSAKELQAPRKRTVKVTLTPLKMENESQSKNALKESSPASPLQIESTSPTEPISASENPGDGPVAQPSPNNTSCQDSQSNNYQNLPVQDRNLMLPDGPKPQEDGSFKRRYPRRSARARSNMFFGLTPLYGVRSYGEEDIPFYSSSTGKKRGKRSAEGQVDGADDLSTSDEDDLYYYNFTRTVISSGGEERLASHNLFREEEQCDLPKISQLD
Sequence of Histone-lysine N-methyltransferase 2A (Homo sapiens) (Q03164 2719-3969 limits assumed): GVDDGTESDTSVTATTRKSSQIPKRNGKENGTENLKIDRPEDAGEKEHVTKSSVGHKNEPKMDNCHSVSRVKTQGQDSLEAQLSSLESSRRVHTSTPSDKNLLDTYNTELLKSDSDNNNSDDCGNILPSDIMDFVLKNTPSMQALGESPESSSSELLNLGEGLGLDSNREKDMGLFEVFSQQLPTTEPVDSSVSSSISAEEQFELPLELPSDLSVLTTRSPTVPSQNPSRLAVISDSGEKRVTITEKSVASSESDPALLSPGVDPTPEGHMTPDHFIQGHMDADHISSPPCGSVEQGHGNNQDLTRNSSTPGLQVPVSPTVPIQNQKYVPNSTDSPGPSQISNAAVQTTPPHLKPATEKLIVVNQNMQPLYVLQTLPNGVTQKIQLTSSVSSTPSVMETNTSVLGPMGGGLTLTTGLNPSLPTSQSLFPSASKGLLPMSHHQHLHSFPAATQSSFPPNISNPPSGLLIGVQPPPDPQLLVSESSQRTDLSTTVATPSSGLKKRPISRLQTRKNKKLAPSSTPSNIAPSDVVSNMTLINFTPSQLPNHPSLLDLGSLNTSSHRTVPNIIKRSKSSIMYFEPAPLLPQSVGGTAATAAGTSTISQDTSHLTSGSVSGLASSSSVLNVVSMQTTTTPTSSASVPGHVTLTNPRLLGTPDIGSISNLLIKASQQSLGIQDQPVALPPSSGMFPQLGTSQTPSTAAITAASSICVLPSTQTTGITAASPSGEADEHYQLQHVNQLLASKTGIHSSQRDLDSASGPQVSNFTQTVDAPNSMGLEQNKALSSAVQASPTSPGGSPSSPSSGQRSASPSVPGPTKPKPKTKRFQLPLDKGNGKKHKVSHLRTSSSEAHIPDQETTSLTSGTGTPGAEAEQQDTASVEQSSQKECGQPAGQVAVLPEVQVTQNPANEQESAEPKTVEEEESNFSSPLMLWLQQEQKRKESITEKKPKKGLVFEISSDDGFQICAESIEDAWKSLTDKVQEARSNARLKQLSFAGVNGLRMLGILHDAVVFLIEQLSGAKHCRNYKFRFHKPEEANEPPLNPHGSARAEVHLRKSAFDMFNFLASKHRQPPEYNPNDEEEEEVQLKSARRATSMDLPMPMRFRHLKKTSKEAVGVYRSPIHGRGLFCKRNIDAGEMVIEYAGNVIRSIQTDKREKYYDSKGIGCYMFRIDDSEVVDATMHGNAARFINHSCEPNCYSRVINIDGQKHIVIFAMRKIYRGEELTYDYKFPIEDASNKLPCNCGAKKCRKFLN

What is called inhibition is the relative decrease from the control value, in per cent. One may read the IC50 as the midpoint of a concentration-inhibition curve. As a reminder, the Kd is a measure of binding affinity in units of concentration. Regarding `C=CC(=O)Nc1cc(NC2CCN(C(C)C)CC2)c2cc(OC)c(OCCCN3CCCC3)cc2n1`, the inhibition in [1] was below 50%; in [2], “Tde”; in experiment [3], “Tde”; in experiment [4] it was below 50%; in [5], below 50%; in experiment [6], below 50%. The inhibition in [9] and in experiment [12] was below 50% each time. Moreover, in the experiment on MDA-MB-231 [7], the result was Active. Further, the IC50 in [8] came to 140 nM. For the same compound, the Activity entry in the experiment with MDA-MB-231 [10] was “Tde”. In addition, the Kd in experiment [11] is 46 nM.

Values taken from ChEMBL document CHEMBL5126600, “Discovery of the First-in-Class G9a/GLP Covalent Inhibitors” (J Med Chem, 2022).
